Laboratory results from ChEMBL document CHEMBL1833821, “Defining the structural parameters that confer anticonvulsant activity by the site-by-site modification of (R)-N'-benzyl 2-amino-3-methylbutanamide” (J Med Chem, 2011).
Calls of active or inactive are those of the source.

What was measured:
Mus musculus [1] = assay: Anticonvulsant activity in ip dosed albino CF1 mouse assessed as protection against subcutaneous metrazol-induced seizures; format: functional, organism-based
Method in brief: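 Male albino CF-1 mice dosed ip under NINDS ASP; subcutaneous pentylenetetrazol (Metrazol) seizure threshold test.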

Rattus norvegicus [2] = assay: Anticonvulsant activity in po dosed albino Sprague-Dawley rat assessed as protection against maximal electroshock-induced seizures in presence of 150 miliamperes of electric current; format: functional
Method in brief: (§1)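 Adult male albino Sprague-Dawley rats dosed orally under NINDS ASP; MES test. ED50 in mg/kg, with time of testing noted in hours in brackets.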

[3] = Neurotoxicity in ip dosed albino CF1 mouse assessed as minimal motor coordination impairment by rotarod test; format: toxicity, organism-based; conditions: in vivo
Mus musculus [4] = assay: Neurotoxicity in ip dosed albino CF1 mouse assessed as time of peak effect by rotarod test; format: toxicity, organism-based; conditions: in vivo
[5] = Neurotoxicity in po dosed albino Sprague-Dawley rat; format: toxicity, organism-based; conditions: in vivo
Method in brief: (§2)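 Adult male albino Sprague-Dawley rats given compound orally under NINDS ASP. Behavioral toxicity was scored by the positional sense test or the gait and stance test. TD50 in mg/kg, with time in hours bracketed.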

Mus musculus [6] = assay: Anticonvulsant activity in ip dosed albino CF1 mouse assessed as protection against maximal electroshock-induced seizures in presence of 50 miliamperes of electric current; format: functional
Method in brief: (§3)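 Adult male albino CF-1 (Carworth Farms No. 1) mice dosed ip under NINDS ASP; MES test. Compounds with sufficient activity got a dose-response curve (4–6 doses, n = 8 per dose) at the time of peak effect (h, bracketed).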

Rattus norvegicus [7] = assay: Anticonvulsant activity in po dosed albino Sprague-Dawley rat assessed as time of peak effect by maximal electroshock seizures test in presence of 150 miliamperes of electric current; format: functional; method in brief: as §1
Rattus norvegicus [8] = assay: Behavioral toxicity in po dosed albino Sprague-Dawley rat assessed as time of peak effect; format: organism-based; conditions: in vivo; method in brief: as §2
Mus musculus [9] = assay: Anticonvulsant activity in ip dosed albino CF1 mouse assessed as time of peak effect by maximal electroshock seizures test in presence of 50 miliamperes of electric current; format: functional; method in brief: as §3
Rattus norvegicus [10] = organism: Rattus norvegicus; assay: Protective index, ratio of TD50 for albino Sprague-Dawley rat to ED50 for albino Sprague-Dawley rat by maximal electroshock seizures test; format: functional
Method in brief: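 Rat protective index calculated as behavioral toxicity TD50 divided by MES ED50, both after oral dosing of male Sprague-Dawley rats at the NINDS ASP.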

Mus musculus [11] = organism: Mus musculus; assay: Protective index, ratio of TD50 for albino CF1 mouse by rotarod test to ED50 for albino CF1 mouse by maximal electroshock seizures test; format: functional
Method in brief: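 Mouse protective index calculated as rotorod TD50 divided by MES ED50, both from ip dosing of male CF-1 mice at the NINDS ASP.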

Mus musculus [12] = assay: Anticonvulsant activity in ip dosed NMRI mouse assessed as protection against maximal electroshock-induced seizures after 30 mins in presence of 50 miliamperes of electric current; format: functional; conditions: 0.5 h

| SMILES | Activity (Mus musculus [1]) | ED50 (Rattus norvegicus [2]) [mg/kg] | TD50 [3] [mg/kg] | Time (Mus musculus [4]) [h] | TD50 [5] [mg/kg] | ED50 (Mus musculus [6]) [mg/kg] | Time (Rattus norvegicus [7]) [h] | Time (Rattus norvegicus [8]) [h] | Time (Mus musculus [9]) [h] | PI (Rattus norvegicus [10]) | PI (Mus musculus [11]) | ED50 (Mus musculus [12]) [mg/kg] |
| --- | --- | --- | --- | --- | --- | --- | --- | --- | --- | --- | --- | --- |
| CC(C)[C@@H](N)C(=O)OCc1ccccc1 | inactive | > 30 | > 300 | 0.5 | > 30 | > 300 | 0.25 | 0.25 | 0.5 | – | – | – |
| CC(C)[C@@H](N)C(=O)NCc1ccccc1OC(F)(F)F | inactive | 33 | 51 | 0.25 | > 500 | 9.2 | 0.5 | – | 0.25 | >15 | 5.5 | – |
| CN[C@@H](C(=O)NCc1ccccc1)C(C)C | – | – | – | – | – | – | – | – | – | – | – | 25 |
| CC(C)[C@H](C(=O)NCc1ccccc1)N(C)C | inactive | – | 100 | 0.5 | – | 30 | – | – | 0.5 | – | – | – |
| CC(C)[C@@H](N)C(=O)NCCc1ccccc1F | – | – | 79 | 0.25 | 500 | 27 | 4 | – | 0.25 | >25 | 2.9 | – |
| CCCC(=O)NCc1ccccc1 | – | – | 100 | 0.5 | > 30 | – | – | – | – | – | – | – |
| CC(C)[C@@H](N)C(=O)NCCc1cccc(F)c1 | – | 38 | 67 | 0.25 | > 500 | 20 | 0.5 | – | 0.25 | – | 3.4 | – |
| CCC1(c2ccccc2)C(=O)NC(=O)NC1=O [PHENOBARBITAL] | – | 9.1 | – | 0.5 | – | 22 | 5 | 0.5 | 1 | >100 | 3 | – |
| CC(=O)NC(C(=O)NCc1ccccc1)c1ccccc1 (racemic) | – | – | – | – | – | 20 | – | – | – | – | – | – |
| CC(C)[C@@H](N)CNCc1ccccc1 | inactive | > 30 | 100 | 0.5 | > 30 | 30 | 0.25 | 0.25 | 0.5 | – | – | – |
| O=C1NC(=O)C(c2ccccc2)(c2ccccc2)N1 [PHENYTOIN] | – | 30 | – | 0.25 | > 3000 | – | 4 | – | 2 | – | – | – |
| CC(C)[C@@H](N)C(=O)NCCCCc1ccccc1 | inactive | > 30 | 38 | 0.25 | > 30 | 11 | 0.25 | 0.25 | 0.25 | – | 3.5 | – |
| CC(C)[C@@H](N)C(=O)NCCCc1ccccc1 | inactive | < 30 | 43 | 0.25 | > 30 | 16 | 0.25 | 0.25 | 0.25 | – | 2.7 | – |
| CC(C)[C@@H](N)C(=O)CCc1ccccc1.Cl | inactive | – | 100 | – | – | 30 | – | – | – | – | – | – |
| CC(C)[C@@H](N)C(=O)NCCc1ccccc1 | inactive | < 30 | 50 | 0.25 | > 30 | 10 | 0.25 | 0.24 | 0.25 | – | 5 | – |
| CC(C)[C@@H](N)C(=S)NCc1ccccc1 | inactive | < 30 | 30 | 0.5 | > 30 | 30 | 0.5 | 0.25 | 0.5 | – | – | – |
| CC[C@@H](O)C(=O)NCc1ccccc1 | inactive | > 30 | 100 | 0.5 | > 30 | 100 | 0.25 | 0.25 | 0.5 | – | – | – |
| CC(C)[C@@H](N)C(=O)NCCc1ccc(F)cc1 | – | – | 30 | – | – | 10 | – | – | – | – | – | – |
| CC(C)[C@@H](N)C(=O)NCc1cccc(OC(F)(F)F)c1 | inactive | 10 | 30 | 0.25 | 43 | 7.1 | 1 | 1 | 0.25 | 4.3 | 4.2 | – |
| CC(C)[C@@H](N)C(=O)NCC1CCCCC1 | inactive | 15 | 100 | 0.5 | > 30 | 30 | 0.25 | 0.25 | 0.5 | – | – | – |
| CC[C@H](C)C(=O)NCc1ccccc1 | – | > 30 | 300 | 0.5 | > 30 | 100 | 0.25 | 0.25 | 0.5 | – | – | – |
| CCCC(CCC)C(=O)[O-].[Na+] [VALPROATE SODIUM] | – | – | – | 0.25 | – | 270 | 0.5 | 0.5 | 0.5 | – | – | – |
| COC[C@@H](NC(C)=O)C(=O)NCc1ccccc1 [LACOSAMIDE] | – | – | – | 0.25 | > 500 | – | 2 | – | 0.5 | – | 6 | – |
| CCC(C)C(=O)NCc1ccccc1 (racemic) | inactive | 51 | 165 | 0.25 | > 500 | 56 | 0.5 | – | 0.25 | >9.8 | 2.9 | – |
| CC(C)[C@@H](N)C(=O)Nc1ccccc1 | inactive | – | > 30 | 0.5 | – | 30 | – | – | 0.5 | – | – | – |
